HTR2A ag: agonists of mouse serotonin 5-HT2A receptor (HTR2A) | CHO-K1 mHTR2A beta-arrestin complementation, luminescence; percent of 30 µM serotonin response | activation, % at 7.6 µM | 360,000 tested, 0.66% active;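 active = activation above a run cutoff, the mean activation of all tested compounds plus 3 SD, cut at about 14% in these data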
Target sequence (P35363 whole entry, looked up): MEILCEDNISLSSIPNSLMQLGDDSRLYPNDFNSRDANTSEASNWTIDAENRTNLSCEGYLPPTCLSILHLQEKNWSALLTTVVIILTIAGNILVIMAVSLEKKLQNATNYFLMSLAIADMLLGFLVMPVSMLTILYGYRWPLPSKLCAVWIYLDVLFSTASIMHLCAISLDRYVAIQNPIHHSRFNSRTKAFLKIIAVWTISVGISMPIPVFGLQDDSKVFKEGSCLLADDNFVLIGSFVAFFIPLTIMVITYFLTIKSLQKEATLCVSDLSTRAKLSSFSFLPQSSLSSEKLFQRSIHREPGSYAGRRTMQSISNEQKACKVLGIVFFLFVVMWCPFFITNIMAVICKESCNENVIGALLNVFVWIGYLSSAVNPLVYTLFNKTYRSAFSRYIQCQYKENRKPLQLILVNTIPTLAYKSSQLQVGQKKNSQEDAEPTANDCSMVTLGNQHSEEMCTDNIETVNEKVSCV
M1 ag: activates human CHRM1 receptor; P11229; CHO-K1 hM1, Fluo-8 calcium fluorescence, agonist mode; 0% DMSO, 100% acetylcholine EC100; activation, % at 3 µM; 360,000 tested, 0.33% active; AID 588814;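 active = activation above the run's mean compound activation plus 3 SD, cut at about 16% in these data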;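 note: peak over basal fluorescence ratio within a 140 s kinetic read after compound addition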
CHRM1 PAM: human CHRM1 positive allosteric modulation. CHO-K1 hM1, Fluo-8 calcium fluorescence, ACh EC20; 0% = ACh EC20, 100% = maximal ACh. activation, % at 3 µM. 360,000 tested, 0.088% active. AID 588819; in the data active = activation above about 19%, passing the limit was not always enough
TAAR1 ag: human TAAR1 agonism; 360,000 tested, 0.99% active; CHO RD-HGA16 TAAR1, Fluo-8 calcium fluorescence; vehicle wells 0%, saturating PEA agonist 100%; activation, % at 3 µM; Q96RJ0;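 active = activation above the mean activation of all test compounds in the run plus 3 SD, cut at about 38% in these data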
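Signal – calcium-sensitive Fluo-8 signal, excitation 470-495, emission 515-575 nm · System – RD-HGA16 (CHO) cells co-expressing Gα16 and hTAAR1 · Incubation – 17-24 h seeding, 75 min 37 °C dye, 30 min RT · Compound dosing – 3 µM single concentration · Repeats – no replicates (n 1)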
TAAR1 antag: human TAAR1 antagonism. AID 624466. CHO RD-HGA16 TAAR1, Fluo-8 calcium fluorescence, antagonist. inhibition, % at 3 µM. Q96RJ0. 360,000 tested, 1.5% active;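 active = inhibition above a per-plate cutoff, the mean inhibition of test compounds on that plate plus 3 SD, cut at about 49% in these data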
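System: CHO RD-HGA16 cells bearing hTAAR1. Reagent: EC80 β-phenethylamine stimulus. Schedule: seeding 17-24 h prior, 75-min 37 °C, 30-min RT dye loading. Signal: Fluo-8 intracellular calcium dye fluorescence, real-time kinetic reads. Read-out: % inhibition from peak post-agonist over basal fluorescence ratio. Benchmarks: vehicle wells and EC80 agonist wells. Replicates: n of 1.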
M1 antag: antagonists of human M1 muscarinic receptor | 360,000 tested, 1.3% active | CHO-K1 hM1, Fluo-8 calcium fluorescence, ACh EC80 antagonist | inhibition, % at 3 µM | P11229;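 active = percent inhibition above its own plate's cutoff, namely the mean of that plate's compound wells plus 3 SD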;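 note: peak over basal fluorescence ratio during 140 s after agonist addition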
MOR ag counter: OPRM1 agonism in mouse HTR2A counterscreen; shares compounds with HTR2A ag; U2OS OPRM1 beta-arrestin PathHunter, luminescence; DMSO 0%, DAMGO 9.3 µM 100%; activation, % at 9.3 µM; 2,300 tested, 5.3% active; AID 624380;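 active = mean activation above the mean of DMSO-only wells plus 3 SD, cut at about 0.5% in these data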
HTR2A ag conf: mouse HTR2A agonism confirmed; shares compounds with HTR2A ag; CHO-K1 PathHunter beta-arrestin recruitment, luminescence; DMSO 0%, 30 µM serotonin 100%; activation, % at 7.6 µM; 2,300 tested, 19% active;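 active = mean activation across triplicates above the hit threshold derived in the original primary screen, cut at about 15% in these data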
Each line names hits and unclear results; the compound was inactive in the other large screens (follow-up assays come after a bar, where shown). The list is not random: actives were taken first. Their share in the collection is about 3.9%.

COc1ccc(S(=O)(=O)n2c([N+](=O)[O-])cnc2C)cc1OC	none
CC1(C)CC(=O)C(C=Nc2ccccc2C(=O)O)=C(O)C1	none
CCOC(=O)c1c(S(=O)(=O)NCCc2ccc(OC)c(OC)c2)c(C)n(C)c1C	HTR2A ag 16 | MOR ag counter inactive | HTR2A ag conf inactive
Cc1ccc(C(=O)N/C(=C\c2cccs2)C(=O)N2CCOCC2)cc1C	none
CCc1ccc(CN2CCC(N3CCC(C(=O)N4CCCC4)CC3)CC2)o1	none
CN1CCC(N(C)C(=O)COc2ccccc2-c2ccccc2)CC1	HTR2A ag 18 | MOR ag counter inactive | HTR2A ag conf inactive
CCN(CC)C(=O)N1CCN(c2c([N+](=O)[O-])c(=O)oc3ccccc23)CC1	none
NC(CO)c1csc(Nc2ccc(C(=O)c3ccccc3)cc2)n1 (stereo unspecified)	none
O=C(Nc1ccc2c(c1)OCCO2)C(CCc1ccccc1)N(Cc1ccccc1)Cc1ccccc1 (stereo unspecified)	HTR2A ag 18 | MOR ag counter inactive | HTR2A ag conf inactive
O=C(c1cccnc1)N1CCN(S(=O)(=O)c2ccc(Cl)cc2)CC1	HTR2A ag 14.5 | MOR ag counter inactive | HTR2A ag conf inactive
Cc1cccc(NC(=O)CSc2nnc(-c3ccc(S(=O)(=O)N4CCOCC4)cc3)n2C)c1	HTR2A ag 29 | MOR ag counter 0.8 | HTR2A ag conf inactive
CN(C(=O)CC1C(=O)NCCN1Cc1cccc(F)c1F)C1CC(C)(C)NC(C)(C)C1 (stereo unspecified)	none
CC(C)c1nc(SCC(=O)NCC2CCCO2)c2c(=O)n(C)c(=O)n(C)c2n1 (stereo unspecified)	HTR2A ag 28 | MOR ag counter inactive | HTR2A ag conf inactive
COc1ccc(C2CC(=O)C(c3ccc(C)cc3)=CN2Cc2ccccc2)cc1 (stereo unspecified)	none (no result: HTR2A ag, M1 ag, CHRM1 PAM, M1 antag)
Cc1cccc(-n2ncc3c2CCCC3NC(=O)CCN2Cc3ccccc3C2=O)c1C (stereo unspecified)	none
COC(=O)C1=C(C)N(Cc2cccc(C(F)(F)F)c2)C(=NCc2cc(OC)c(OC)c(OC)c2)NC1c1cccc(F)c1 (stereo unspecified)	none (no result: HTR2A ag, M1 ag, CHRM1 PAM, M1 antag)
COc1cccc(NC(=O)CN(C)C(=O)Cc2c(C)nc3ccccc3c2C)c1	none
CN1CCN(S(=O)(=O)c2ccc(C(F)(F)F)cc2)C(c2ccccc2)C1 (stereo unspecified)	HTR2A ag 15 | MOR ag counter inactive | HTR2A ag conf inactive
CN(C)CCCN(Cc1ccccc1)C(=S)NCc1ccccc1	none
Cc1cc(Cl)nc(-n2nc(C)cc2C)n1	HTR2A ag 16 | MOR ag counter inactive | HTR2A ag conf inactive
Cc1cccnc1C(NC(=O)C1CCN(Cc2ccc(Cl)cc2)CC1)c1ccc(F)cc1 (stereo unspecified)	none
O=S(=O)(Nc1ccc(S(=O)(=O)N2CCCC2)cc1)c1ccc(F)cc1	none
COc1cccc(Cn2cnc(-c3ccccc3OC)c2-c2cccs2)c1	HTR2A ag 23.6 (no result: M1 ag, CHRM1 PAM, M1 antag) | MOR ag counter inactive | HTR2A ag conf inactive
Fc1cccc(CN2CCN(c3ncccn3)CC2)c1	HTR2A ag 41.3 | MOR ag counter inactive | HTR2A ag conf 112.8
COc1ccc2c(C)cc(=O)oc2c1	HTR2A ag 29.2 | MOR ag counter inactive | HTR2A ag conf 36.6
COc1ccc2c3n(nc2c1)CCN=C3c1ccc(Cl)cc1	HTR2A ag 17 | MOR ag counter inactive | HTR2A ag conf inactive
Cc1[nH]c2ccc(-c3nnc(SCC(=O)c4ccc(F)cc4)o3)cc2c1C	none
COc1ccc(NS(=O)(=O)c2cccc(C(=O)N3CCCCCC3)c2)cc1	none
COc1cccc(CCNC(=O)C2CCCN(c3ncnc4c3nc3n4CCCCC3)C2)c1OC (stereo unspecified)	none
CCOc1ccc(CCNC(=O)/C=C/c2ccco2)cc1OCC	HTR2A ag 19 | MOR ag counter inactive | HTR2A ag conf inactive
Cc1cc(Br)ccc1NC(=O)CN(C)C(=O)c1cc([N+](=O)[O-])ccc1N1CCOCC1	none
CCOC(=O)c1cccc(OS(=O)(=O)Cc2ccccc2)c1	none
CN(c1ccccc1)S(=O)(=O)c1ccc(Cl)c(C(=O)NCC(c2ccco2)N2CCCC2)c1 (stereo unspecified)	none
COC(=O)[C@]1(C)N[C@H](CN(C)C(=O)Nc2ccc(C)cc2)[C@@H]2C(=O)N(Cc3ccccc3)C(=O)[C@@H]21	none
O=[N+]([O-])c1cccc(CN2CCN(c3ncccn3)CC2)c1	HTR2A ag 14.6 | MOR ag counter inactive | HTR2A ag conf 59.5
O=C(CCN1CCN(c2ccccc2)CC1)N/N=C/c1ccc(O)c(O)c1O	HTR2A ag 15.0 | MOR ag counter inactive | HTR2A ag conf 51.2
CCN1C(=O)C(=O)N(CC(=O)Nc2cccc(C(F)(F)F)c2)C1=O	HTR2A ag 44 | MOR ag counter inactive | HTR2A ag conf inactive
CCOC(=O)C1(C)CCCN1C(=O)c1ccccc1OC (stereo unspecified)	HTR2A ag 15 | MOR ag counter inactive | HTR2A ag conf inactive
Cc1cc(NC(=O)c2cccs2)ncc1NC(=O)C(C)(C)C	none
O=C(CN1C(=O)c2cccnc2Oc2ccc(Cl)cc21)Nc1ccccc1F	HTR2A ag 18.5 | MOR ag counter inactive | HTR2A ag conf inactive
COc1ccc(OCCC(=O)OCC(=O)NCc2ccccc2OC)cc1	none
Cc1ccccc1Nc1nc(-c2sc(NC(=O)c3ccco3)nc2C)cs1	HTR2A ag 19 | MOR ag counter inactive | HTR2A ag conf inactive
CC(=O)N1CCc2cc(C(=O)CN3CCN(c4cccc(Cl)c4)CC3)ccc21	HTR2A ag 25.2 | MOR ag counter inactive | HTR2A ag conf 89.8
COC(=O)C1=C(C)N(Cc2ccccc2C(F)(F)F)C(=NCc2ccc(OC)cc2)NC1c1ccc(F)cc1 (stereo unspecified)	none (no result: HTR2A ag, M1 ag, CHRM1 PAM, M1 antag)
Nc1nnc(-c2ccccc2[N+](=O)[O-])o1	HTR2A ag 26 | MOR ag counter inactive | HTR2A ag conf inactive
COc1ccc(S(=O)(=O)N2CCCCCC2)cc1NC(C)C(=O)Nc1ccc(NC(C)=O)cc1 (stereo unspecified)	none
CCOc1ccc(S(=O)(=O)N2CCCC(C(=O)NCc3ccncc3)C2)cc1 (stereo unspecified)	none
CC(=O)c1c(C)[nH]c(C(=O)OCC(=O)NNC(=O)c2ccc([N+](=O)[O-])cc2)c1C	none
O=c1c2ccccc2c2ccccc2c(=O)n1Nc1ccccc1	HTR2A ag 20 | MOR ag counter inactive | HTR2A ag conf inactive

Source: PubChem BioAssay
